Measurements reported in ChEMBL document CHEMBL1139452, “Synthesis and structure-activity relationships of 5,6,7,8-tetrahydro-4H-thieno[3,2-b]azepine derivatives: novel arginine vasopressin antagonists” (J Med Chem, 2004).

Legend:
[1] = target: Vasopressin V2 receptor (Homo sapiens, UniProt P30518); experiment: Inhibitory activity against human recombinant arginine vasopressin V2 receptor using [3H]AVP as radioligand in CHO cells; format: cell-based
How it was run: (§1)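 Competition binding on plasma membrane preparations, with [3H]AVP (80 Ci/mmol, 1–2 nM) and graded test compound, in 100 mM Tris-HCl pH 7.5, 5 mM MgCl2, 1 mM EDTA, 0.1% BSA, ≤1% final DMSO. Incubated 20 min at 37 °C, stopped with ice-cold Tris pH 8.0, filtered on GF/B. Nonspecific binding: 1 μM AVP. IC50 by regression of displacement curves; n = 3, mean ± SEM.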

[2] = target: Vasopressin V1 receptor (Homo sapiens, UniProt P37288+P47901); experiment: Inhibitory activity against arginine vasopressin V1 receptor using [3H]AVP as radioligand in human platelet; how it was run: as §1
[3] = system: Rattus norvegicus; experiment: Diuretic effect was determined after peroral administration at a dose of 10 mg/kg in rats; format: functional, Urine; conditions: route oral
How it was run: (§2)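 Male Sprague Dawley rats (250–350 g) fasted 16–20 h, some also without water for 16–20 h. Compound or vehicle given orally. Spontaneously voided urine collected over 4 h in metabolic cages and reported as mL/4 h; n = 3, mean ± SEM.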

[4] = system: Rattus norvegicus; experiment: Antagonistic effect against AVP-induced hypertension in rats after intravenous administration; format: functional; conditions: read-out: ID50 (the source's name)
How it was run: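 Male Sprague Dawley rats (250–350 g) under urethane anaesthesia (1.3 g/kg ip), with femoral artery and vein catheters, held at 37 °C. Compound or vehicle given iv (1 mL/kg) 2 min before AVP 30 mU/kg iv. ID50 is the dose inhibiting the maximal pressor response by 50%; n = 3, mean ± SEM.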

[5] = target: Vasopressin V2 receptor (Rattus norvegicus, UniProt Q00788); experiment: Inhibitory activity against arginine vasopressin V2 receptor using [3H]AVP as radioligand in rat […] medulla; format: tissue-based; how it was run: as §1
Chain of Vasopressin V2 receptor (Rattus norvegicus, UniProt Q00788) (Q00788 whole entry): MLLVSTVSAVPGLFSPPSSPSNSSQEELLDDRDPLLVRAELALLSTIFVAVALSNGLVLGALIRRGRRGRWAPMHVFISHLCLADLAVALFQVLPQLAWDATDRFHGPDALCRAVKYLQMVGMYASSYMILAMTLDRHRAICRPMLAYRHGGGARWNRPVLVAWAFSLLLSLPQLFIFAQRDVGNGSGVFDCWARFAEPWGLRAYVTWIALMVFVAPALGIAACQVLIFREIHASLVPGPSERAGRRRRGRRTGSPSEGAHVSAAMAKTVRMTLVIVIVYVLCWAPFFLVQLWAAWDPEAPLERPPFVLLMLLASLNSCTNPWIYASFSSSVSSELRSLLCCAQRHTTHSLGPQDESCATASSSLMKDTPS

[6] = target: Vasopressin V1 receptor (Rattus norvegicus, UniProt P48974+P30560); experiment: Inhibitory activity against arginine vasopressin V1 receptor using [3H]AVP as radioligand in rat liver; how it was run: as §1
[7] = system: Rattus norvegicus; experiment: Diuretic effect was determined after peroral administration at a dose of 30 mg/kg in rats; format: functional, Urine; conditions: route oral; how it was run: as §2

Chain of Vasopressin V2 receptor (Homo sapiens, UniProt P30518) (P30518 whole entry): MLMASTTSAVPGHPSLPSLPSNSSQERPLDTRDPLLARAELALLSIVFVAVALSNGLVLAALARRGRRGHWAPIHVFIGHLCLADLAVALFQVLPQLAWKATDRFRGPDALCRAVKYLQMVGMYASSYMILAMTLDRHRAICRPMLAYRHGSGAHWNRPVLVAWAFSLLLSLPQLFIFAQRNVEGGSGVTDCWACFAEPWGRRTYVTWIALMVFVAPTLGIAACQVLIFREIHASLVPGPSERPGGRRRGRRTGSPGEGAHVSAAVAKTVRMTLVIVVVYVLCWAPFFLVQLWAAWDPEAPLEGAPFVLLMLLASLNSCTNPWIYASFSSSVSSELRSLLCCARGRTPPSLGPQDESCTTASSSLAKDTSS

**Q.** How did the IC50 [1] turn out when `O=C(Nc1ccc(C(=O)N2CCCN(Cc3cccnc3)c3sccc32)cc1)c1ccccc1-c1ccccc1` was run?
**A.** The IC50 was 60 nM.

**Q.** And the IC50 [2]?
**A.** Its IC50 is 700 nM.

**Q.** And the Urine volume [3]?
**A.** The Urine volume was 1.2 ml 4hr-1.

**Q.** What about the ED50 [4] of the same compound?
**A.** The ED50 was 0.14 mg/kg.

**Q.** And the IC50 [5]?
**A.** Its IC50 is 30 nM.

**Q.** What about the IC50 [6] of the same compound?
**A.** Its IC50 is 500 nM.

**Q.** What does the source list for `COc1cc(C(=O)N2CCCC(N(C)C)c3sccc32)ccc1NC(=O)c1ccccc1-c1ccccc1` (stereo not given)?
**A.** IC50 [1]: 20 nM; IC50 [2]: 3000 nM; Urine volume [3]: 9.3 ml 4hr-1; ED50 [4]: > 0.3 mg/kg; IC50 [5]: 10 nM; Urine volume [7]: 12 ml 4hr-1; IC50 [6]: 2000 nM

**Q.** How did the IC50 [1] turn out when `O=C(Nc1ccc(C(=O)N2CCCN(CCN3CCCC3)c3sccc32)cc1)c1ccccc1-c1ccccc1` was run?
**A.** The IC50 was 200 nM.

**Q.** And the IC50 [2]?
**A.** Its IC50 is 800 nM.

**Q.** What about the Urine volume [3] of the same compound?
**A.** The Urine volume was 6.3 ml 4hr-1.

**Q.** And the ED50 [4]?
**A.** Its ED50 is greater than 0.3 mg/kg.

**Q.** What about the IC50 [5] of the same compound?
**A.** Its IC50 is 10 nM.

**Q.** And the IC50 [6]?
**A.** The IC50 was 200 nM.

**Q.** Which IC50 [1] does the source give for `CN(C)CCN(C)CCCCOc1cc(C(=O)N2CCCCc3sccc32)ccc1NC(=O)c1ccccc1-c1ccccc1` here?
**A.** Its IC50 is 80 nM.

**Q.** And the IC50 [2]?
**A.** Its IC50 is 5 nM.

**Q.** What about the Urine volume [3] of the same compound?
**A.** Its Urine volume is 10.2 ml 4hr-1.

**Q.** And the ED50 [4]?
**A.** The ED50 was 0.02 mg/kg.

**Q.** And the IC50 [5]?
**A.** The IC50 was 8 nM.

**Q.** What about the IC50 [6] of the same compound?
**A.** Its IC50 is 20 nM.

**Q.** For `CN1CCN(CCN2CCCN(C(=O)c3ccc(NC(=O)c4ccccc4-c4ccccc4)cc3)c3ccsc32)CC1`, which IC50 [1] is on record?
**A.** The IC50 was 50 nM.

**Q.** And the IC50 [2]?
**A.** The IC50 was 1000 nM.

**Q.** What about the Urine volume [3] of the same compound?
**A.** Its Urine volume is 7.4 ml 4hr-1.

**Q.** And the ED50 [4]?
**A.** The ED50 was greater than 0.3 mg/kg.

**Q.** What about the IC50 [5] of the same compound?
**A.** Its IC50 is 10 nM.

**Q.** And the IC50 [6]?
**A.** Its IC50 is 200 nM.

**Q.** Which IC50 [1] does the source give for `CN(C)C1CCN(C(=O)COc2cc(C(=O)N3CCCCc4sccc43)ccc2NC(=O)c2ccccc2-c2ccccc2)CC1` here?
**A.** The IC50 was 8 nM.

**Q.** What about the IC50 [2] of the same compound?
**A.** The IC50 was 50 nM.

**Q.** What about the Urine volume [3] of the same compound?
**A.** The Urine volume was 15 ml 4hr-1.

**Q.** And the ED50 [4]?
**A.** Its ED50 is 0.02 mg/kg.

**Q.** What about the IC50 [5] of the same compound?
**A.** Its IC50 is 4 nM.

**Q.** And the IC50 [6]?
**A.** The IC50 was 20 nM.

**Q.** What does the source list for `O=C(Nc1ccc(C(=O)N2CCCN(Cc3ccccc3)c3sccc32)cc1)c1ccccc1-c1ccccc1`?
**A.** IC50 [1]: 80 nM; IC50 [2]: 400 nM; ED50 [4]: > 0.3 mg/kg; IC50 [5]: 70 nM; IC50 [6]: 500 nM

**Q.** For `CN1CCCN(CC(=O)N2CCCN(C(=O)c3ccc(NC(=O)c4ccccc4-c4ccccc4)cc3)c3ccsc32)CC1`, which IC50 [1] is on record?
**A.** Its IC50 is greater than 10000 nM.

**Q.** And the IC50 [2]?
**A.** Its IC50 is greater than 10000 nM.

**Q.** What about the IC50 [5] of the same compound?
**A.** The IC50 was 100 nM.

**Q.** And the IC50 [6]?
**A.** The IC50 was greater than 10000 nM.

**Q.** Which results are given for `CCN(CC)C1CCN(C(=O)CCCOc2cc(C(=O)N3CCCCc4sccc43)ccc2NC(=O)c2ccccc2-c2ccccc2)CC1`?
**A.** IC50 [1]: 9 nM; IC50 [2]: 4 nM; Urine volume [3]: 18 ml 4hr-1; ED50 [4]: 0.01 mg/kg; IC50 [5]: 6 nM; IC50 [6]: 4 nM

**Q.** For `O=C(Nc1ccc(C(=O)N2CCCCc3sccc32)cc1OCCCC(=O)N1CCC(N2CCCCC2)CC1)c1ccccc1-c1ccccc1`, which IC50 [1] is on record?
**A.** Its IC50 is 30 nM.

**Q.** What about the IC50 [2] of the same compound?
**A.** Its IC50 is 10 nM.

**Q.** And the Urine volume [3]?
**A.** The Urine volume was 8 ml 4hr-1.

**Q.** What about the ED50 [4] of the same compound?
**A.** The ED50 was 0.03 mg/kg.

**Q.** And the IC50 [5]?
**A.** Its IC50 is 20 nM.

**Q.** What about the IC50 [6] of the same compound?
**A.** Its IC50 is 20 nM.

**Q.** With `CN1CCN(CCCCOc2cc(C(=O)N3CCCCc4sccc43)ccc2NC(=O)c2ccccc2-c2ccccc2)CC1` as the compound, how does the IC50 [1] read?
**A.** Its IC50 is 1 nM.

**Q.** What about the IC50 [2] of the same compound?
**A.** Its IC50 is 5 nM.

**Q.** And the Urine volume [3]?
**A.** Its Urine volume is 16.9 ml 4hr-1.

**Q.** And the ED50 [4]?
**A.** The ED50 was less than 0.01 mg/kg.

**Q.** What about the IC50 [5] of the same compound?
**A.** Its IC50 is 7 nM.

**Q.** And the IC50 [6]?
**A.** Its IC50 is 3 nM.

**Q.** With `CN1CCCN(C(=O)CCCOc2cc(C(=O)N3CCCCc4sccc43)ccc2NC(=O)c2ccccc2-c2ccccc2)CC1` as the compound, how does the IC50 [1] read?
**A.** Its IC50 is 10 nM.

**Q.** What about the IC50 [2] of the same compound?
**A.** The IC50 was 50 nM.

**Q.** What about the Urine volume [3] of the same compound?
**A.** The Urine volume was 19.1 ml 4hr-1.

**Q.** And the ED50 [4]?
**A.** The ED50 was 0.008 mg/kg.

**Q.** And the IC50 [5]?
**A.** The IC50 was 3 nM.

**Q.** What about the IC50 [6] of the same compound?
**A.** Its IC50 is 20 nM.

**Q.** With `O=C(Nc1ccc(C(=O)N2CCCCc3sccc32)cc1O)c1ccccc1-c1ccccc1` as the compound, how does the IC50 [1] read?
**A.** The IC50 was less than 10 nM.

**Q.** And the IC50 [2]?
**A.** Its IC50 is 60 nM.

**Q.** What about the Urine volume [3] of the same compound?
**A.** Its Urine volume is 2.3 ml 4hr-1.

**Q.** What about the ED50 [4] of the same compound?
**A.** Its ED50 is 0.04 mg/kg.

**Q.** And the IC50 [5]?
**A.** Its IC50 is less than 10 nM.

**Q.** And the IC50 [6]?
**A.** The IC50 was 200 nM.

**Q.** What does the source list for `CN1CCCN(CCCOc2cc(C(=O)N3CCCCc4sccc43)ccc2NC(=O)c2ccccc2-c2ccccc2)CC1`?
**A.** IC50 [1]: 2 nM; IC50 [2]: < 1 nM; Urine volume [3]: 18.3 ml 4hr-1; ED50 [4]: 0.03 mg/kg; IC50 [5]: < 1 nM; IC50 [6]: 2 nM

**Q.** Which results are given for `CN1CCN(C(=O)CCCOc2cc(C(=O)N3CCCCc4sccc43)ccc2NC(=O)c2ccccc2-c2ccccc2)CC1`?
**A.** IC50 [1]: 6 nM; IC50 [2]: 10 nM; Urine volume [3]: 17.6 ml 4hr-1; ED50 [4]: 0.03 mg/kg; IC50 [5]: 1 nM; IC50 [6]: 20 nM

**Q.** Which results are given for `CN(C)C1CCN(C(=O)CCCOc2cc(C(=O)N3CCCCc4sccc43)ccc2NC(=O)c2ccccc2-c2ccccc2)CC1`?
**A.** IC50 [1]: 20 nM; IC50 [2]: 3 nM; Urine volume [3]: 22 ml 4hr-1; ED50 [4]: 0.005 mg/kg; IC50 [5]: 3 nM; IC50 [6]: 6 nM

**Q.** Which results are given for `CN(C)CCN1CCCN(C(=O)c2ccc(NC(=O)c3ccccc3-c3ccccc3)cc2)c2ccsc21`?
**A.** IC50 [1]: 80 nM; IC50 [2]: 400 nM; Urine volume [3]: 6.7 ml 4hr-1; ED50 [4]: 0.31 mg/kg; IC50 [5]: 20 nM; IC50 [6]: 300 nM
